Test results: ChEMBL document CHEMBL1156295, “In vitro and in vivo photocytotoxicity of boron dipyrromethene derivatives for photodynamic therapy” (J Med Chem, 2010); call rule not given here

Columns and labels:
HSC-2 [1] = assay: Cell cycle arrest in human HSC2 cells irradiated with 4.1 J/cm^2 broad spectrum light assessed as accumulation at sub-G1 phase at 0.25 uM after 6 hrs by flow cytometry relative to control; type: functional
How it was run: (§1)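 HSC-2 cells given compound for 2 h, then irradiated with broad-spectrum light (or kept dark). Floating plus trypsinized adherent cells collected at set times after irradiation. Fixed in 70% ice-cold ethanol overnight at 4 °C, then stained 30 min with 20 μg/mL RNase A and 1 μM SYTOX Green. 1 × 10^4 cells read by flow cytometry (488 nm laser, FL1 530/30).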

[2] = Cellular uptake in human HSC2 cells assessed as intracellular localization in to cytoplasmic membrane at 100 nM by spinning disk confocal microscopy; type: ADME, cell-based; conditions: hsc-2, 0.1 µM
How it was run: (§2)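 HSC-2 cells grown on glass coverslips, co-incubated at room temperature for 15–30 min with compound plus probe: ER-Tracker 100 nM, LysoTracker 500 nM or Rh123 100 nM. Rinsed in PBS. XY sections at 0.2 μm imaged; excitation 330–385 nm for ER/Lyso probes, 460–490 nm for Rh123, 520–550 nm for photosensitizer.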

HSC-2 [3] = assay: Cell cycle arrest in human HSC2 cells irradiated with 4.1 J/cm^2 broad spectrum light assessed as accumulation at G1 phase at 0.25 uM after 6 hrs by flow cytometry relative to control; type: functional; how it was run: as §1
HSC-2 [4] = assay: Cell cycle arrest in human HSC2 cells irradiated with 4.1 J/cm^2 broad spectrum light assessed as accumulation at G2/M phase at 0.25 uM after 4 hrs by flow cytometry relative to control; type: functional; how it was run: as §1
HSC-2 [5] = assay: Cell cycle arrest in human HSC2 cells irradiated with 4.1 J/cm^2 broad spectrum light assessed as accumulation at G1 phase at 0.25 uM after 2 hrs by flow cytometry relative to control; type: functional; how it was run: as §1
HSC-2 [6] = assay: Cell cycle arrest in human HSC2 cells irradiated with 4.1 J/cm^2 broad spectrum light assessed as accumulation at G2/M phase at 0.25 uM after 2 hrs by flow cytometry relative to control; type: functional; how it was run: as §1
[7] = Cellular uptake in human HSC2 cells assessed as intracellular localization in to nuclear membrane at 100 nM by spinning disk confocal microscopy; type: ADME, cell-based; conditions: hsc-2, 0.1 µM; how it was run: as §2
HSC-2 [8] = assay: Cell cycle arrest in human HSC2 cells irradiated with 4.1 J/cm^2 broad spectrum light assessed as accumulation at G1 phase at 0.25 uM after 8 hrs by flow cytometry relative to control; type: functional; how it was run: as §1
[9] = Cellular uptake in human HSC2 cells assessed as intracellular localization in to lysosome labeled with lyso-tracker DND22 dye at 100 nM by spinning disk confocal microscopy; type: ADME, cell-based; conditions: hsc-2, 0.1 µM; how it was run: as §2
[10] = Cellular uptake in human HSC2 cells assessed as intracellular localization in to endoplasmic reticulum labeled with ER-tracker blue-white DPX dye at 100 nM by spinning disk confocal microscopy; type: ADME, cell-based; conditions: hsc-2, 0.1 µM; how it was run: as §2
[11] = Cytotoxicity against human HK1 cells after 24 hrs by MTT assay; type: functional, cell-based; conditions: HK-1, 24 h
How it was run: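 HL60 at 15000 cells/well; HSC-2 and HK1 at 3000 cells/well, adhered overnight; phenol-red-free medium with 10% FBS. Compound tested at 0.001–100.0 μM from DMSO stock; controls 0.01% DMSO. After 2 h, irradiated with broad-spectrum light at 6.8 mW/cm2, or dark. After 24 h, MTT 4 h at 37 °C, formazan in DMSO, A570. Three determinations, mean ± SD.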

HSC-2 [12] = assay: Cell cycle arrest in human HSC2 cells irradiated with 4.1 J/cm^2 broad spectrum light assessed as accumulation at G2/M phase at 0.25 uM after 8 hrs by flow cytometry relative to control; type: functional; how it was run: as §1
HSC-2 [13] = assay: Induction of apoptosis in human HSC2 cells irradiated with 4.1 J/cm^2 broad spectrum light assessed as apoptotic cells at 0.5 uM after 4 hrs of irradiation by annexin V-FITC staining; type: functional
How it was run: (§3)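 HSC-2 cells at 50% confluency in dishes, treated 2 h, then irradiated (4.1 J/cm2 broad spectrum) or kept dark. At intervals, floating and trypsinized cells pooled, washed in cold PBS, resuspended at 1 × 10^6 cells/mL in binding buffer. Stained 15 min in the dark at room temperature with annexin V-FITC and propidium iodide. 1 × 10^4 cells read by flow cytometry (FL1, FL3).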

HSC-2 [14] = assay: Induction of apoptosis in human HSC2 cells irradiated with 4.1 J/cm^2 broad spectrum light assessed as viable cells at 0.5 uM after 4 hrs of irradiation by annexin V-FITC staining; type: functional; conditions: HSC-2, light or radiation study, read-out: Activity; how it was run: as §3

CC1=C(I)C(C)=[N+]2C1=C(CCC(=O)O)c1c(C)c(I)c(C)n1[B-]2(F)F
Activity (HSC-2 [1]): 3.9% | Activity [2]: Not Active | Activity (HSC-2 [3]): 26.4% | Activity (HSC-2 [4]): 48.4% | Activity (HSC-2 [5]): 46.3% | Activity (HSC-2 [6]): 39.8% | Activity [7]: Not Active | Activity (HSC-2 [8]): 30.3% | Drug uptake [9]: Active | Drug uptake [10]: Active | IC50 [11]: 55.8 µM | Activity (HSC-2 [12]): 48.8% | Activity (HSC-2 [13]): 8.7% | viability at 0.5 µM (HSC-2 [14]): 91.3%
